Results reported in PubChem BioAssay.
The source made the active and inactive calls.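 The calls were made as follows, unless noted: active = inhibition above 20% together with a positive visual image hit; inconclusive = visual image hit but inhibition not above 20%; inactive = no visual image hit.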

Experiments:
[1] = inhibitors of TNFa-induced NFkB p65 translocation, primary screen, imaging, HUVEC, MLSMR starter and 10KST1 sets (AID 438); settings: HUVEC TNFa-induced p65 nuclear translocation; cell count: measured here: nuclei count (cytotoxicity indicator), at 2.08 µM; inhibition: at 2 µM, stronger effect = higher value, 0% TNFa-plus-vehicle, 100% no-TNFa wells;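 also: compound added about 3h40 before a 20 min TNFalpha stimulation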;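 as to inhibition: signal is the nuclear over cytoplasmic p65 intensity ratio per well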
[2] = inhibitors of E-selectin induction by TNFa, primary screen, imaging, HUVEC, immunofluorescence, MLSMR starter and 10KST1 sets (AID 487;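 active = visually confirmed hit in the image check and inhibition above 20%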;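 as to inhibition: signal is fraction of cell area covered by stained E-selectin grains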;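 as to nuclei count: 100% = median nuclei count of all wells on the same plate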); settings: HUVEC TNFalpha-induced E-selectin immunofluorescence imaging, at 2 µM; inhibition: stronger effect = higher value; nuclei count: measured here: cell number, toxicity
[3] = DUSP6 inhibitors restoring Erk phosphorylation by chemical complementation, primary imaging in DUSP6-transfected HeLa (AID 609;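 active = compounds giving at least 50% inhibition in the cell-based MKP-3 phosphatase rescue imaging test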;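 as to inhibition: phospho-Erk level distribution per well compared with pooled transfected vehicle control wells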); settings: HeLa MKP-3 transfected, phospho-Erk imaging KS statistic, at 10 µM, cells stimulated with TPA for 15 min
[4] = target: Dual specificity protein phosphatase 6 (Homo sapiens) (UniProt Q16828); assay: as above; settings: HeLa MKP-3 transfected, phospho-Erk imaging KS statistic; at 10 µM; stronger effect = higher value; cells stimulated with TPA for 15 min
Chain of Dual specificity protein phosphatase 6 (Homo sapiens) (Q16828 whole entry, looked up): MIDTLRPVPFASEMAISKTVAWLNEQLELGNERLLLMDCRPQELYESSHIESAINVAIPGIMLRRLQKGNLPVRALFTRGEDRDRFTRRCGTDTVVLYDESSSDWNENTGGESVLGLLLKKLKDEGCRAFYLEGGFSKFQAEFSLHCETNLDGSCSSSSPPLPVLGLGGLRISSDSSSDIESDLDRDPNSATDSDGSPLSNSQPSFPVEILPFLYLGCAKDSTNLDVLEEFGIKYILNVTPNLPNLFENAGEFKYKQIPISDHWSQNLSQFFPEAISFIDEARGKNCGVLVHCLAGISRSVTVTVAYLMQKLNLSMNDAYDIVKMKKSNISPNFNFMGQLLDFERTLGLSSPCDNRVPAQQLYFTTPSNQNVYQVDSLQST

[5] = target: Voltage-gated potassium channel subunit beta-2 (Rattus norvegicus) (UniProt P62483); assay: KvBeta enzyme negative modulators, primary screen, biochemical, NADPH fluorescence (AID 622;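 active = fluorescence slope higher than the sample average by over 3 SD, cut at about -0.22 in these data, passing the limit was not always enough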;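 also: slope of raw intensity against log time taken from 70 to 1610 s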); settings: recombinant KvBeta, 4-cyanobenzaldehyde reduction, at 10 µM, stronger effect = higher value
Chain of Voltage-gated potassium channel subunit beta-2 (Rattus norvegicus) (P62483 whole entry, looked up): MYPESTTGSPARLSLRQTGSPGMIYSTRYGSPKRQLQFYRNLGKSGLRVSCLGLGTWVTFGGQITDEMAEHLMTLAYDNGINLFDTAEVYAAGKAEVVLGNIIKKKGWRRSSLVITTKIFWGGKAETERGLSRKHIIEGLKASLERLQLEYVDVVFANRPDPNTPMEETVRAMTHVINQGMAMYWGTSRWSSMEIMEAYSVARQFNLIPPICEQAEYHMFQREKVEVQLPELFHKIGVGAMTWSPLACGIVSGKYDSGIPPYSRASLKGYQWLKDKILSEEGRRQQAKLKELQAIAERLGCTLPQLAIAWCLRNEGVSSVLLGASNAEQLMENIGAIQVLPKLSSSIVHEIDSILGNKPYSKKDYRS

[6] = target: Voltage-gated potassium channel subunit beta-2 (Rattus norvegicus) (UniProt P62483); assay: KvBeta positive modulators, primary screen, biochemical, NADPH fluorescence (AID 623;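 active = NADPH fluorescence slope more negative than the mean of all samples by about 3 SD, 99.7% confidence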;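 also: fluorescence intensity change per second fitted from 20 to 320 s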); settings: Recombinant KvBeta, NADPH fluorescence decrease slope, 10 min; at 10 µM; stronger effect = lower value
[7] = target: Alpha-2C adrenergic receptor (Homo sapiens) (UniProt P18825); assay: modulators of alpha2C/GIRK thallium flux, primary screen, cell-based, HEK293 alpha2C/GIRK1/2 (AID 624;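 active = fluorescence slope after compound addition differing from the mean of all screened samples at 99.7% confidence, in either direction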;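 also: slope of fluorescence ratio to pre-addition baseline per second over 15 to 24 s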); settings: thallium flux BTC fluorescence, at 10 µM, actives lie on both sides
Chain of Alpha-2C adrenergic receptor (Homo sapiens) (P18825 whole entry, looked up): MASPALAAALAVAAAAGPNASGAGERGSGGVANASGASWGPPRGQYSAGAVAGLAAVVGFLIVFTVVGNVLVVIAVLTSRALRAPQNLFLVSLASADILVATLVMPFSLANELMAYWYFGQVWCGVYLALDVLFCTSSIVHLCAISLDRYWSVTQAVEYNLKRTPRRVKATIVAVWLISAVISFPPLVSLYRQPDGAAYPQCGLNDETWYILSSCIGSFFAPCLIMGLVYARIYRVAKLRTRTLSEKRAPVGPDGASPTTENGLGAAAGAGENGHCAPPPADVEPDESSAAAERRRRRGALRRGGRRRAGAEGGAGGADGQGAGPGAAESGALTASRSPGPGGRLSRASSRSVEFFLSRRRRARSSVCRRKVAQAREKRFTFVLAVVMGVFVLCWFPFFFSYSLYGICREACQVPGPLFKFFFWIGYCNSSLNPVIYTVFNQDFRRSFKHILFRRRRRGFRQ

[8] = inhibitors of larval lipid processing in zebrafish, primary screen, whole organism, PED6 fluorescence, gall bladder and intestine (AID 686;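 active = a full or partial loss of lipid-probe fluorescence in the fish gall bladder, intestine or both, judged by eye; inactive = no fluorescence loss, or compound toxic to the fish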;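 also: larvae 5 to 7 days old with five fish per well; signal comes from phospholipase A2 cleavage of quenched PED6 carried via bile; overnight exposure to compound and PED6 before scoring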); settings: Zebrafish larvae PED6 lipid processing, fluorescence scoring; screened at 20 µM (by protocol)
How it was run: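 Doses: 20 µM single dose. Test system: live zebrafish larvae aged 5-7 days, whole organism. Quantity: five larvae per well. Measured by: By-eye fluorescence microscopy. Reagent: ingested quenched lipid PED6 at 100 nM. Read-out: visual per-well fluorescence inhibition score. Times: overnight exposure of larvae to compound plus PED6.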

[9] = inhibitors of Chlamydomonas gravitaxis, primary screen, whole organism, Chlamydomonas reinhardtii, WT vs cilia-less mutant, absorbance, 96-well (AID 463189;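 active = inhibition at or above 50% relative to wild type and mutant plate controls; inactive = inhibition below 50%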;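 also: 0% = wild type cc124 cells in DMSO and 100% = ciliumless bld1 mutant cells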); settings: OD600 absorbance, 2 days, at 10 µM, stronger effect = higher value
[10] = measured here: cell density z-score
[11] = measured here: nuclear c-Myc green intensity z-score
[12] = measured here: nuclear pErk red intensity z-score, stronger effect = higher value

| SMILES | cell count [1] | inhibition [1] | inhibition [2] | nuclei count [2] | z-score [3, 10] | z-score [3, 11] | z-score [3, 12] | inhibition [4] | fluorescence slope [5] | NADPH fluorescence slope [6] | slope [7] | outcome [8] | inhibition [9] |
| --- | --- | --- | --- | --- | --- | --- | --- | --- | --- | --- | --- | --- | --- |
| CCOC(=O)c1c(N)sc2c1CCC1C(=O)N(C3CCCCC3)C(=O)C21 (centres undefined) | 593 | -15.5% (inactive) | -59.6% (inactive) | 170% | -0.619 | -0.159 | 0.799 | -11% (inactive) | -0.362 (inactive) | -3.1e-06 (inactive) | 0.0048 (inactive) | inactive | -3.12% (inactive) |
| CSCCC(CO)NC(=O)OCc1ccccc1 (centres undefined) | 562 | -15% (inactive) | -130% (inactive) | 142% | 1.72 | -0.612 | -0.962 | 3.97% (inactive) | -0.503 (inactive) | -8.5e-05 (inactive) | 0.00774 (inactive) | inactive | 2.98% (inactive) |
| Cc1ccc(C2CC(C(F)(F)F)n3ncc(C(N)=O)c3N2)cc1 (centres undefined) | 506 | -1.3% (inactive) | 4.8% (inactive) | 124% | -0.204 | -0.144 | 1.07 | -7.79% (inactive) | -0.5 (inactive) | -8.2e-05 (inactive) | 0.00506 (inactive) | inactive | 16.3% (inactive) |
| COc1ccc(Nc2oc(-c3cccs3)nc2C#N)cc1 | 383 | 2.9% (inactive) | -134% (inactive) | 142% | 1.97 | -0.949 | -1.32 | 15% (inactive) | -0.352 (inactive) | -1.7e-05 (inactive) | 0.00524 (inactive) | inactive | 16% (inactive) |
| O=C(CCN1CCCCC1)Nc1cccc(Cl)c1 | 336 | -14.7% (inactive) | -49.9% (inactive) | 138% | -1.72 | 0.965 | 0.516 | -3.5% (inactive) | -0.42 (inactive) | -0.000129 (inactive) | 0.0069 (inactive) | inactive | -5.09% (inactive) |
| CCOc1cccc(C2C(C#N)=C(N)Oc3cc(C)oc(=O)c32)c1OCC (centres undefined) | 362 | -24.9% (inactive) | -67.3% (inactive) | 143% | 0.354 | -0.768 | 1.02 | 8.76% (inactive) | -0.441 (inactive) | -0.000143 (inactive) | 0.00434 (inactive) | inactive | 10.1% (inactive) |
| CN1C(=O)c2ccc(N(C)C)cc2C1=O | 681 | -8.8% (inactive) | 17.3% (inactive) | 175% | 0.273 | -0.466 | -0.534 | 3.66% (inactive) | -0.479 (inactive) | -6.8e-05 (inactive) | 0.00498 (inactive) | inactive | 21.8% (inactive) |
| COC(=O)c1ccc(Cn2cnc3c(sc4nc(N5CCOCC5)c5c(c43)CCCC5)c2=O)o1 | 505 | 10.2% (inactive) | -144% (inactive) | 132% | -0.452 | 0.953 | 0.541 | -7.01% (inactive) | -0.47 (inactive) | -2.7e-05 (inactive) | 0.00736 (inactive) | inactive; toxic | 6.85% (inactive) |
| CCOc1nc(Oc2cccc(C(=O)O)c2)nc(Oc2cccc(C(=O)O)c2)n1 | 627 | -14.8% (inactive) | -46.5% (inactive) | 182% | 0.0666 | 0.636 | -0.0605 | -1.12% (inactive) | -0.538 (inactive) | -3.4e-05 (inactive) | 0.00497 (inactive) | inactive | 6.3% (inactive) |
| COCc1cc(C)nc(N)c1C#N | 606 | 5.8% (inactive) | -20.1% (inactive) | 136% | 0.714 | -1.4 | 1.43 | 16.1% (inactive) | -0.219 (inactive) | 9.7e-06 (inactive) | 0.00554 (inactive) | inactive | -2% (inactive) |
| N#CCCn1cnc2c(=S)nc[nH]c21 | 355 | -12.9% (inactive) | -142% (inactive) | 181% | 0.101 | 0.0894 | 1.37 | 1.6e-07% (inactive) | -0.438 (inactive) | -0.000132 (inactive) | 0.00509 (inactive) | inactive | -4.04% (inactive) |
| Oc1ccc(C=Nc2ccc3ncccc3c2)c(O)c1 | 490 | -5.8% (inactive) | -113% (inactive) | 117% | 1.18 | -0.733 | -0.981 | 3.66% (inactive) | -0.477 (inactive) | -3.5e-05 (inactive) | 0.00388 (inactive) | inactive | -13.6% (inactive) |
| COc1ccc(N/C(=N\c2nc(C)cc(C)n2)NC(=O)C(C)C)cc1OC | 568 | -6% (inactive) | -158% (inactive) | 138% | 0.3 | 1.29 | 0.284 | 3.97% (inactive) | -0.481 (inactive) | -3.5e-05 (inactive) | 0.00493 (inactive) | inactive | 1.34% (inactive) |
